# Source: PubChem
# Hits are enriched below; roughly 3.8% of the tested compounds scored in any of these assays.
# KCNQ1 block: inhibitors of human KCNQ1 channel, primary screen, cell-based, thallium flux, high-throughput; B-score at 10 µM; CHO-K1 KCNQ1, FluxOR thallium flux fluorescence; active compounds read high; Potassium voltage-gated channel subfamily KQT member 1 (Homo sapiens), P51787; 1.3% of 310,000 active; AID 2642, 2010;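 active = compounds whose thallium flux B-score, printed positive for inhibition, exceeds three library SD while starting fluorescence stays within three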;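 also: channel opened by potassium depolarization with thallium stimulus after 20 min compound exposure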
# KCNK9 inh: KCNK9 potassium channel inhibitors, primary screen, HEK293 cells, thallium flux | AID 488922, 2010 | FluxOR thallium flux fluorescence; active compounds read low | 1.2% of 310,000 active | B-score at 10 µM;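 active = ratio B-score over 3 SD below the library mean, with starting fluorescence within 5 SD of its mean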;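 also: negative B-score means less thallium flux so channel inhibition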
# KCNQ1 pot: potentiators or activators of KCNQ1 channel, primary screen, cell-based, thallium flux, high-throughput | 0.35% of 310,000 active | CHO-K1 KCNQ1, thallium flux FluxOR fluorescence; active compounds read high | B-score at 10 µM;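 active = fluorescence ratio B-score, a plate-corrected score, at least three library SD, with initial intensity B-score within 5 SD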
#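 Material: CHO-K1 cells stably expressing KCNQ1. Medium: assay buffer for compound exposure, DMSO matched across wells. Reagent: K+/Tl+ depolarizing stimulus. Compound dosing: single-concentration screen. Times: 37 °C overnight plating, 90-min dark dye load, 20-min compound pretreatment. Technique: FluxOR Tl+ flux fluorescence.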
# Kir21 inh: inhibitors of mouse Kir2.1 inward-rectifier potassium channel. B-score at 10 µM. 0.85% of 310,000 active. HEK293-Kir2.1, FluxOR thallium flux fluorescence; active compounds read low. AID 1672, 2009;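 active = fluorescence ratio B-score at or below minus 3 SD of library scores, with starting-brightness B-score within 2 SD, cut at about -4.2 in these data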;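 also: channel flux triggered by added potassium and thallium sulfate stimulus; B-score of peak minus minimum fluorescence over baseline after thallium stimulus; more negative B-score means stronger Kir2.1 block with less thallium influx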
# KCNK3 block: human KCNK3 channel inhibitors, primary screen, CHO cells, FluxOR thallium flux, B-score. B-score at 10 µM. Potassium channel subfamily K member 3 (Homo sapiens), O14649. 0.84% of 340,000 active. FluxOR fluorescence; active compounds read low. AID 602410, 2012;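 active = B-score under library mean minus 4 SD, starting fluorescence ratio at most library mean plus 5 SD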;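 also: more negative B-score means stronger inhibition of thallium flux through KCNK3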
# hERG rescue: hERG rescue from dofetilide block, primary screen, cell-based, CHO-hERG, FluxOR thallium flux, dofetilide IC70; Voltage-gated inwardly rectifying potassium channel KCNH2 (Homo sapiens), Q12809; dofetilide IC70 present; activation (rescue from dofetilide block), less the hit threshold, % at 10 µM; 0.51% of 310,000 active; AID 1511, 2009;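 active = activation above the mean of controls blocked by dofetilide plus 5 SD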;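 also: thallium influx through hERG after potassium depolarization seen as dye fluorescence rise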
# Target sequence (Q12809 whole entry, looked up): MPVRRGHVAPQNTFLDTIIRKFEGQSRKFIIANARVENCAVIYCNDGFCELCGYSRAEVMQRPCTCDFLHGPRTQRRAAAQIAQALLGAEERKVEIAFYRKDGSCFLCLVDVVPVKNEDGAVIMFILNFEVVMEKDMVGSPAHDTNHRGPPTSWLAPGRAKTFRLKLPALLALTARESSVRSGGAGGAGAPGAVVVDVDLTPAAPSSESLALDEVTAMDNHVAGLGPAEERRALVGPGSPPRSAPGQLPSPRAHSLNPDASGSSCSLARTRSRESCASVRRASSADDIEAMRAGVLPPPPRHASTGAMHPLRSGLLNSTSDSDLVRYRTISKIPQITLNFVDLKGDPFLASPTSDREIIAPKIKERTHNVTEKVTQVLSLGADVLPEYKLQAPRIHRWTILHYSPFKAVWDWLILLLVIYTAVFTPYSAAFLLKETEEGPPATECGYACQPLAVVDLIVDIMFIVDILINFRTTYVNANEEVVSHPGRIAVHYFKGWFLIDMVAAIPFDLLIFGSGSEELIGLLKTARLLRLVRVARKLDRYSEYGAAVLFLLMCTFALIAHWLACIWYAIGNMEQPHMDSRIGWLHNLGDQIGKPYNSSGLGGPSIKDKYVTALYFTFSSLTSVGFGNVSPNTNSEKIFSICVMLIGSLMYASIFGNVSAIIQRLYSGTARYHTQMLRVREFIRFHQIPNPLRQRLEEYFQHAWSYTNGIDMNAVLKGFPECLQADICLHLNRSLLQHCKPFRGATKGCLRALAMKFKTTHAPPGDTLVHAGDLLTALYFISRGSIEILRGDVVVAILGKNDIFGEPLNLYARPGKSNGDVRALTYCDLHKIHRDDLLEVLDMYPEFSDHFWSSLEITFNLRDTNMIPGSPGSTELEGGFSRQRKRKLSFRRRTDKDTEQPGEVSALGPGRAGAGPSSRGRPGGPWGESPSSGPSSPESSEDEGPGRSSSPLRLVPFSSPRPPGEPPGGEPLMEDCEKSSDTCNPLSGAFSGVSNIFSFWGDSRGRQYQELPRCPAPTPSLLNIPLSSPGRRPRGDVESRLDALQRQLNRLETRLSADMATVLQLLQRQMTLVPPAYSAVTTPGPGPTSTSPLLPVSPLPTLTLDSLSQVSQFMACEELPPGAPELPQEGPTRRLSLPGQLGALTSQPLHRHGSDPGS
# * = called active by the depositor; i = inactive; . = not tested or not shown.
SMILES,KCNQ1 block,KCNK9 inh,KCNQ1 pot,Kir21 inh,KCNK3 block,hERG rescue
CN(CC(O)CN)CC(O)CN1CCCCC1 (configuration not stated),i,i,i,-0.29,i,5.7*
C/C=C1\COC(C(=O)NCc2ccccc2)(C(F)(F)F)C=C1C=C(C)C (configuration not stated),i,i,i,-1.2,i,-12
COc1ccc(CCC(=O)N/N=C(\C)c2ccc3c(c2)OCO3)cc1,i,i,i,-0.96,i,-7
O=C(Nc1cc(Cl)ccc1Oc1ccccc1)c1ccccc1F,6*,i,i,0.05,i,-5
CC(=O)n1cc([C@@H]2C=C(C(=O)NCc3ccccc3)O[C@H](OCCCCO)C2)c2ccccc21,i,i,i,0.87,i,-12
CC(Sc1ccc(Cl)cc1)C(=O)NCc1ccc2c(c1)OCO2 (configuration not stated),i,i,i,-3.8,i,-5
CC(=O)N(C)c1ccc(OCC(O)COc2ccc(N(C)C(C)=O)cc2)cc1,i,i,i,-0.03,i,-6
CC1CCc2nc3ccccc3c(C(=O)OCC(=O)N3CCc4ccccc43)c2C1 (configuration not stated),i,i,i,0,i,-3
Nc1cc(N)nc(SCC(=O)NC(=O)NC2CCCC2)n1,.,.,.,.,i,.
CC1(C)Cc2c(sc3[nH]c(=O)n(CC(=O)NCC4CCCO4)c(=O)c23)CO1 (configuration not stated),i,i,i,2.4,i,-5
Cc1nc2c3cc(F)ccc3n(Cc3ccccc3F)c2s1,i,-8*,i,0.2,i,-6
O=C(NCCCc1ccccn1)C1CCC(=O)N(Cc2cccc(F)c2)C1 (configuration not stated),i,i,i,-1.9,i,-8
CCOc1ccc2nc(NC(=O)C3CSC4(C)CCC(=O)N34)sc2c1 (configuration not stated),.,.,.,.,i,.
O=C(NCCCCc1ccccc1)c1ccc(F)cc1,i,i,i,-0.52,i,-6
COCCN1C(=O)N[C@@H](c2cccc(F)c2)C(C(=O)OC)=C1C,i,i,i,-0.02,i,4.9*
CC(OC(=O)/C(C#N)=C/c1ccc(N(C)C)cc1)C(=O)NCc1ccco1 (configuration not stated),7*,i,i,0,i,-11
CCC(CCC(=O)Nc1ccc(S(N)(=O)=O)cc1)C(=O)O (configuration not stated),i,i,i,-0.89,i,5.1*
NCC(c1ccc(Cl)cc1Cl)c1c[nH]c2ccccc12 (configuration not stated),i,i,i,-8.7*,i,-8
Oc1ccccc1Nc1nc(NCc2ccco2)c2ccccc2n1,i,i,i,-0.14,i,-25
O=C(OCN1C(=O)C(=O)c2ccccc21)c1ccc(Cl)cc1,i,i,i,-0.21,i,-6
O=[N+]([O-])c1ccccc1Nc1cccnc1,i,i,i,-0.89,i,-8
Cc1sc(NC(=O)c2ccco2)c(C(c2ccccc2)N2CCC(C)CC2)c1C (configuration not stated),i,-7*,i,-0.67,i,-13
O=C(Nc1ccc(C(=O)Oc2ccccc2)c(O)c1)c1ccco1,i,-7.2*,i,0.86,i,-10
O=C(O)/C=C/c1cn(-c2ccccc2)nc1-c1ccc(-c2ccc([N+](=O)[O-])cc2)o1,i,i,i,0.03,i,11*
O=C(Nc1ccc(S(=O)(=O)N2CCCCC2)cc1)c1ccc(CN2CCc3ccccc3C2)cc1,6*,i,i,0.67,i,-11
SMILES,KCNQ1 block,KCNK9 inh,KCNQ1 pot,Kir21 inh,KCNK3 block,hERG rescue
Clc1ccc(COc2ccccc2CNCc2cccnc2)cc1,i,i,i,-2.1,i,-1
N#Cc1c(NC(=O)CSc2ccccn2)oc(-c2ccccc2)c1-c1ccccc1,7*,i,i,0.25,i,-11
CC(C)(C)NC(=O)CN(Cc1cccs1)C(=O)C1COc2ccccc2O1 (configuration not stated),6*,i,i,-1,i,-23
O=C(Nc1ccccc1C(=O)Nc1ccccn1)c1cc(F)c(F)cc1Cl,i,i,i,-0.04,i,-3
CN1CCCN(C(=O)c2cc(-c3ccc(Cl)c(Cl)c3Cl)nc3ccccc23)CC1,i,i,i,-4.8*,i,-13
c1ccc2c(OCCCCN3CCOCC3)cccc2c1,i,i,i,-0.16,i,-3
N#Cc1ccc(-c2ccc(OCC(=O)Nc3cccnc3)cc2)cc1,i,i,i,1.2,i,-2
Cc1cc(Cl)cc(C)c1OCCOCCNCc1ccccc1,i,i,i,-12*,i,-14
O=C(CN1CCN(c2ccc(O)cc2)CC1)N(C1CC1)C1CCS(=O)(=O)C1 (configuration not stated),.,.,.,.,i,.
O=C(Nc1nc2ccccc2[nH]1)c1ccccc1[N+](=O)[O-],i,i,i,-0.43,i,-6
COc1ccc(CN(C)C(=O)CNC(=O)Cc2cccc3ccccc23)c(OC)c1OC,i,i,i,-0.09,i,-6
Cc1cc(Cl)c2oc(C(=O)N3CCN(c4ccncc4)CC3)c(C)c2c1,i,i,i,-5.1*,i,-17
CCN=C1SC(C(=O)Nc2cccc(Br)c2)CC(=O)N1CC (configuration not stated),i,-7.1*,i,0.02,i,-7
CCN(c1ccccc1)S(=O)(=O)c1ccc(OC)c(NC(=O)c2cc(F)c(F)c(F)c2F)c1,.,.,.,.,i,.
O=C(CSc1nnc(SCc2ccccc2)s1)N/N=C/C=C/c1ccccc1[N+](=O)[O-],i,-7.8*,i,-1.1,i,-13
COc1ccc(CCNc2nc(-c3ccc(O)cc3)cs2)cc1OC,i,i,i,-4.6*,i,-29
COc1ccc(Sc2nnc(-c3ccccc3)cc2C#N)cc1,i,i,i,0,i,-4
COc1ccc(NC(=O)CN(C)C(=O)c2cc(-c3ccc(Cl)cc3)nc3ccccc23)cc1,7*,i,i,1.4,i,-30
O=C(NNC(=O)c1ccc(O)cc1O)c1ccc(Cl)cc1,6*,i,i,0.05,i,-12
COc1ccccc1CN=C1Nc2ccccc2CS1,i,i,i,-13*,i,-10
